Laboratory results as given in ChEMBL document CHEMBL1141603, “2-aryloxy-4-alkylaminopyridines: discovery of novel corticotropin-releasing factor 1 antagonists” (J Med Chem, 2008).
Converted amounts (≈) assume the structure as drawn. The source made the active and inactive calls. The calls are words filed in the database; no cut-off is given here.

Key:
[1] = Clearance in Beagle dog at 1.0 mg/kg, iv; type: ADME, organism-based, Canis lupus familiaris; set-up: dose 1 mg/kg, route intravenous; settings: in vivo
In short: (§1)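 Four beagles (2 male, 2 female, 8–15 kg), 1.0 mg/kg into cephalic vein; fasted ~21 h predose, fed ~3.5 h postdose. Serum sampled from jugular at 0.083–24 h, assayed by GC-MS (LLOQ 1.0 ng/mL). Noncompartmental: linear trapezoid AUC/AUMC, kel from log-linear terminal slope, t1/2 = 0.693/kel, CL = dose/AUC, VDss = CL·AUMC/AUC, VDγ = CL/kel.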

[2] = Volume of distribution at steady state in Beagle dog at 1.0 mg/kg, iv; type: ADME, organism-based, Canis lupus familiaris; set-up: dose 1 mg/kg, route intravenous; settings: in vivo, read-out: Vdss; in short: as §1
[3] = Volume of distribution at terminal elimination phase in Beagle dog at 1.0 mg/kg, iv; type: ADME, organism-based, Canis lupus familiaris; set-up: dose 1 mg/kg, route intravenous; settings: in vivo; in short: as §1
[4] = Half life at terminal elimination phase in Beagle dog at 1.0 mg/kg, iv; type: ADME, organism-based, Canis lupus familiaris; set-up: dose 1 mg/kg, route intravenous; settings: in vivo; in short: as §1
[5] = Cmax in fasted Beagle dog at 5.0 mg/kg, po; type: ADME, organism-based, Canis lupus familiaris; set-up: dose 5 mg/kg, route oral; settings: in vivo
In short: (§2)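 Fasted beagles (fasted ~21 h, food ~3.5 h postdose) gavaged with drug suspended in 0.1% methyl cellulose pH 2. Jugular serum taken 0.25–24 h, GC-MS quantitation (LLOQ 1.0 ng/mL). Cmax and Tmax from observed profiles; F = (dose i.v.·AUC p.o.)/(dose p.o.·AUC i.v.), AUC by linear trapezoid with log-linear extrapolation.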

[6] = Tmax in fasted Beagle dog at 5.0 mg/kg, po; type: ADME, organism-based, Canis lupus familiaris; set-up: dose 5 mg/kg, route oral; settings: in vivo; in short: as §2
[7] = Oral bioavailability in fasted Beagle dog at 5.0 mg/kg; type: ADME, organism-based, Canis lupus familiaris; settings: in vivo; in short: as §2
[8] = Cmax in fed Beagle dog at 5.0 mg/kg, po; type: ADME, organism-based, Canis lupus familiaris; set-up: dose 5 mg/kg, route oral; settings: in vivo
In short: (§3)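 Beagles fed one can of wet dog food 1 h before gavage of drug suspended in 0.1% methyl cellulose pH 2. Serum from jugular venipuncture at 0.25–24 h postdose, GC-MS analysis (LLOQ 1.0 ng/mL). Bioavailability = dose-normalized oral AUC(0–∞) over i.v. AUC(0–∞).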

[9] = target: T1, Corticotropin-releasing factor receptor 1 (Rattus norvegicus, UniProt P35353); assay: (§4) Displacement of [125I]oCRF from rat CRF1 after 2 hrs by Betaplate scintillation counter
T1 sequence (P35353 whole entry): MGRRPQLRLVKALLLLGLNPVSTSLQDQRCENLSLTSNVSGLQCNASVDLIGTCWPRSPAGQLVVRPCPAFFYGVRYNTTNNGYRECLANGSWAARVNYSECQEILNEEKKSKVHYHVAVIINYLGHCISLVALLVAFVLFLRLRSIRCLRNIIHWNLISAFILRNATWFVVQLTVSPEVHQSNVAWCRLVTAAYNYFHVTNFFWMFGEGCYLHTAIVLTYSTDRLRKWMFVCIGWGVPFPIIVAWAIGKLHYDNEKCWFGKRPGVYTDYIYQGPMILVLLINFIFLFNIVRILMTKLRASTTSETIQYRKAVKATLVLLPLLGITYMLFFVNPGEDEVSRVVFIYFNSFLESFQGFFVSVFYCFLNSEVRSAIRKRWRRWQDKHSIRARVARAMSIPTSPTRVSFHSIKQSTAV

Rattus norvegicus [10] = assay: Ex vivo displacement of [125I]oCRF from CRF1 receptor in Sprague-Dawley rat brain cortex at 3.2 mg/kg, po after 2 hrs by Betaplate scintillation counter; type: functional
In short: (§5)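 Male Sprague–Dawley rats (200–300 g) dosed orally 3.2 mg/kg; killed usually 1 h later, brain and pituitary frozen. Tissue at 25 mg wet wt/mL in PIPES pH 7.0 buffer with MgCl2, EGTA, bacitracin, aprotinin, incubated with 40 pM 125I-oCRF 2 h at room temperature; nonspecific with 1 µM rat/human CRF. Pellets centrifuged, rinsed, filtered, scintillation counted.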

Rattus norvegicus [11] = assay: Ex vivo displacement of [125I]oCRF from CRF1 receptor in Sprague-Dawley rat pituitary at 3.2 mg/kg, po after 2 hrs by Betaplate scintillation counter; type: functional; in short: as §5
[12] = Tmax in fed Beagle dog at 5.0 mg/kg, po; type: ADME, organism-based, Canis lupus familiaris; set-up: dose 5 mg/kg, route oral; settings: in vivo; in short: as §3
[13] = Oral bioavailability in fed Beagle dog at 5.0 mg/kg; type: ADME, organism-based, Canis lupus familiaris; settings: in vivo; in short: as §3
[14] = Intrinsic clearance in human liver microsomes; type: ADME, Microsome
[15] = Dissociation constant, pKa of the compound; type: physicochemical
[16] = Solubility at pH 7; type: physicochemical; settings: buffer
[17] = Solubility at pH 2; type: physicochemical; settings: buffer
[18] = target: T2, Corticotropin-releasing factor receptor 1 (Rattus norvegicus) (UniProt P35353); assay: as §4
T2 sequence (whole entry): T1 sequence (P35353 whole entry)

[19] = target: T3, Corticotropin-releasing factor receptor 1 (Homo sapiens, UniProt P34998); assay: Antagonist activity at human CRF1 receptor assessed as oCRF-stimulated adenylate cyclase activity after 15 mins by liquid scintillation counting; type: functional; settings: read-out: Ki app
T3 sequence (P34998 whole entry): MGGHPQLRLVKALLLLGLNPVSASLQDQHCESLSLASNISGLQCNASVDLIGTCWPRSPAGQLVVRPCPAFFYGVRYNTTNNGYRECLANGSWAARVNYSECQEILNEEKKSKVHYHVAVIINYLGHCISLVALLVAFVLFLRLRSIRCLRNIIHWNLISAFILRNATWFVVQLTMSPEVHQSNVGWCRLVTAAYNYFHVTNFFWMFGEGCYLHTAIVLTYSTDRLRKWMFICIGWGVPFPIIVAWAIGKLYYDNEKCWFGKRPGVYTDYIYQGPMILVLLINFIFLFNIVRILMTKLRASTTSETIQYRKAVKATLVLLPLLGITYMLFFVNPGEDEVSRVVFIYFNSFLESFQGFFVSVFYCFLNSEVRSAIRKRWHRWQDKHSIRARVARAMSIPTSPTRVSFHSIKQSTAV

[20] = target: T4, Corticotropin-releasing factor receptor 2 (Homo sapiens, UniProt Q13324); assay: Binding affinity for human CRF2 receptor; settings: read-out: Ki app
T4 sequence (Q13324 whole entry): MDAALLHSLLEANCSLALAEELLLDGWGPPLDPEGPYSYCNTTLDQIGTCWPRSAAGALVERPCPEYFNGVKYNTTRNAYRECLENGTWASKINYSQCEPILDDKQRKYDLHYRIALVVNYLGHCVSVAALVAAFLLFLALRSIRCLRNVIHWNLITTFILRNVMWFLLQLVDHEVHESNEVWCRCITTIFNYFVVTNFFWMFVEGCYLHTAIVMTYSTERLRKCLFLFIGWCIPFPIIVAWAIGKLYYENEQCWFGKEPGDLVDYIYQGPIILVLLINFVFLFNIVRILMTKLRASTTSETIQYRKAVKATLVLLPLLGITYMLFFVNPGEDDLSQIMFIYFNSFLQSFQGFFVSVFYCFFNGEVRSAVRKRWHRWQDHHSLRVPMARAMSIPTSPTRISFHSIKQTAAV

Rattus norvegicus [21] = species: Rattus norvegicus; assay: Inhibition of CRF-induced […] of HPA axis in Sprague-Dawley rat assessed as increase in ACTH levels by radioimmunoassay; type: functional; settings: read-out: MED
In short: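 Oral pretreatment in rats, N = 10 per group, then i.v. CRF 4 µg/kg; plasma ACTH measured. Minimum effective dose versus CRF alone by one-way ANOVA with Dunnett's post hoc test, p < 0.05.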

Rattus norvegicus [22] = assay: Inhibition of CRF-induced exitation of locus coerulus neurons in iv dosed Sprague-Dawley rat; type: functional; settings: read-out: ID50 (the source's name)
Rattus norvegicus [23] = assay: Inhibition of CRF-induced startle response in Sprague-Dawley rat at 17.8 mg/kg, po; type: functional, organism-based; set-up: dose 17.8 mg/kg
In short: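 CRF 1 µg given icv to rats to enhance acoustic startle; compound dosed p.o. beforehand, with baseline startle also recorded.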

Rattus norvegicus [24] = assay: Inhibition of fear-potentiated startle response in Sprague-Dawley rat at 0.32 to 3.2 mg/kg, po; type: functional; set-up: scale not given: the % may be the effect or the level left; settings: dose mg/kg 0.32-3.2
Rattus norvegicus [25] = assay: Inhibition of fear-potentiated startle response in Sprague-Dawley rat at 10 mg/kg, po; type: functional, organism-based; set-up: dose 10 mg/kg
[26] = Cmax in fasted Beagle dog at 1.0 mg/kg, po; type: ADME, organism-based, Canis lupus familiaris; set-up: dose 1 mg/kg, route oral; settings: in vivo; in short: as §2
[27] = Tmax in fasted Beagle dog at 1.0 mg/kg, po; type: ADME, organism-based, Canis lupus familiaris; set-up: dose 1 mg/kg, route oral; settings: in vivo; in short: as §2
[28] = Oral bioavailability in fasted Beagle dog at 1.0 mg/kg; type: ADME, organism-based, Canis lupus familiaris; settings: in vivo; in short: as §2
[29] = Solubility at pH 2.4; type: physicochemical; settings: buffer
[30] = Metabolic stability in human liver microsomes assessed as half life; type: ADME, Microsome
[31] = target: T1, Corticotropin-releasing factor receptor 1; assay: Antagonist activity at CRF1 receptor in rat cortical membrane assessed as oCRF-stimulated adenylate cyclase activity after 15 mins by liquid scintillation; type: functional, cell membranes; settings: read-out: Ki app
[32] = Cmax in fed Beagle dog at 1.0 mg/kg, po; type: ADME, organism-based, Canis lupus familiaris; set-up: dose 1 mg/kg, route oral; settings: in vivo; in short: as §3
[33] = Tmax in fed Beagle dog at 1.0 mg/kg, po; type: ADME, organism-based, Canis lupus familiaris; set-up: dose 1 mg/kg, route oral; settings: in vivo; in short: as §3
[34] = Oral bioavailability in fed Beagle dog at 1.0 mg/kg; type: ADME, organism-based, Canis lupus familiaris; settings: in vivo; in short: as §3
[35] = Fraction unbound ligand in human serum; type: ADME, cell-free

## CCC(CC)Oc1cc(C)nc(Oc2c(C)cc(C)cc2C)c1C
[1]
  clearance: 4.1 mL/min/kg
[2]
  Vd: 1.1 L/kg
[3]
  Vd: 3.1 L/kg
[4]
  half-life: 8.3 h
[5]
  Cmax: 187 ng/mL
[6]
  Tmax: 1.5 h
[7]
  bioavailability: 3.6%
[8]
  Cmax: 1740 ng/mL
[9]
  IC50: 6.8 nM
Rattus norvegicus [10]
  inhibition in vivo at 3.2 mg/kg: 75%
Rattus norvegicus [11]
  inhibition in vivo at 3.2 mg/kg: 72%
[12]
  Tmax: 1.9 h
[13]
  bioavailability: 37%

## CCC(CC)Oc1cc(C)nc(Nc2c(C)cc(C)cc2C)c1C
[9]
  IC50: 3.7 nM

## CC[C@@H](CO)Nc1cc(C)nc(Oc2c(C)cc(Cl)cc2C)c1C(=O)OC
[9]
  IC50: 6.4 nM
Rattus norvegicus [10]
  inhibition in vivo at 3.2 mg/kg: 111%
Rattus norvegicus [11]
  inhibition in vivo at 3.2 mg/kg: 86%
[14]
  microsomal CLint: 47 µL/min/mg

## CCC(CC)Oc1cc(C)nc(Oc2c(C)cc(C)cc2C)c1C.CS(=O)(=O)O
[15]
  pKa: 3.6
[16]
  solubility: 0.2 µg/mL
[17]
  solubility: 3 µg/mL

## CCC(CC)Oc1cc(C)nc(Nc2c(C)cc(C)cc2C)c1C(=O)O
[18]
  Activity: inactive

## CCC(CC)Nc1cc(C)nc(Oc2c(C)cc(C)cc2C)c1C
[19]
  Ki: 12 nM
[20]
  Ki: > 10000 nM
Rattus norvegicus [21]
  minimal effective dose: 10 mg/kg
Rattus norvegicus [22]
  ED50: < 0.01 mg/kg
Rattus norvegicus [23]
  Activity: Active
Rattus norvegicus [24]
  Activity: 62%
Rattus norvegicus [25]
  Activity: Active
[1]
  clearance: 17 mL/min/kg
[2]
  Vd: 5.3 L/kg
[3]
  Vd: 12 L/kg
[4]
  half-life: 8.8 h
[26]
  Cmax: 46.2 ng/mL
[27]
  Tmax: 1.8 h
[28]
  bioavailability: 22%
[9]
  IC50: 5.1 nM
[29]
  solubility: 5400 µg/mL (≈ 16.5 mM)
[15]
  pKa: 6.9
[16]
  solubility: 0.1 µg/mL (≈ 0.000306 mM)
Rattus norvegicus [10]
  inhibition in vivo at 3.2 mg/kg: 81%
Rattus norvegicus [11]
  inhibition in vivo at 3.2 mg/kg: 49%
[30]
  half-life: 0.633 h
[31]
  Ki: 12 nM
[32]
  Cmax: 131 ng/mL
[33]
  Tmax: 2 h
[34]
  bioavailability: 64%

## CC[C@@H](CO)Nc1cc(C)nc(Oc2c(C)cc(Cl)cc2C)c1C(=O)NC
[9]
  IC50: 31 nM
Rattus norvegicus [10]
  inhibition in vivo at 3.2 mg/kg: 86%
Rattus norvegicus [11]
  inhibition in vivo at 3.2 mg/kg: 63%
[35]
  fraction unbound: 0.045

## CCC(CC)Nc1cc(C)nc(Nc2c(C)cc(C)cc2C)c1C
[9]
  IC50: 750 nM
[15]
  pKa: 9.3

## CCC(CC)Nc1cc(C)nc(Oc2c(C)cc(Cl)cc2C)c1C
[9]
  IC50: 7.2 nM
Rattus norvegicus [10]
  inhibition in vivo at 3.2 mg/kg: 79%
Rattus norvegicus [11]
  inhibition in vivo at 3.2 mg/kg: 72%
[30]
  half-life: 0.5 h

## CCC(CC)Nc1cc(C)nc(Oc2c(C)cc(Br)cc2C)c1C
[9]
  IC50: 5.6 nM
Rattus norvegicus [10]
  inhibition in vivo at 3.2 mg/kg: 86%
Rattus norvegicus [11]
  inhibition in vivo at 3.2 mg/kg: 81%
